Laboratory results published in ChEMBL document CHEMBL1177726, “Amphiphilic amide nitrones: a new class of protective agents acting as modifiers of mitochondrial metabolism” (J Med Chem, 2010).
≈ marks a conversion by molar mass, not a printed value. Calls of active or inactive are those of the source. No cut-off for these calls is given here.

Experiments:
[1] = Inhibition of doxorubicin-induced cell death in Sprague-Dawley rat primary mixed cortical cells at 10 uM after 24 hrs by trypan blue absorbance assay; type: functional
Procedure, shortened: (§1)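 Mixed cortical cultures from E15 rat embryos were exposed for 24 h to H2O2, peroxynitrite or doxorubicin (200 μM), with nitrone (10 μM) added at the same time. Cell death was measured by trypan blue absorbance at 590 nm and expressed as % inhibition. Mean ± SEM, N = 10; ANOVA with Bonferroni t test against vehicle.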

Rotifers [2] = assay: Protection against hydrogen peroxide-induced toxicity in Rotifers assessed as viability at 10 uM after 24 hrs; type: functional, Rotifera
Procedure, shortened: (§2)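 Individually housed Philodina rotifers were exposed for 24 h to H2O2 or doxorubicin (200 μM), with nitrone (10 μM) added at the same time. Read-out was % viable animals. Vehicle controls came from the same stock culture and were run in parallel. Mean ± SEM, N = 10; ANOVA with Bonferroni t test.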

[3] = Antioxidant activity assessed as reduction of ABTS radical measured for 30 mins; type: functional
Procedure, shortened: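 ABTS cation radical at 105 μM final, test compound at 0.5 mM final, DMSO vehicle at 2.5% final in controls. The reaction is started by adding the nitrone, and loss of radical is followed at 420 nm every minute for 30 min. Results are reduced ABTS•+ per 30 min as mean ± SEM, N = 10, compared with vehicle by ANOVA with Bonferroni t test.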

[4] = Lipophilicity, log K in methanol-water mixture by HPLC; type: physicochemical
Procedure, shortened: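 Nitrones in methanol (1.0 mg/mL) were run by reverse-phase C18 HPLC, eluted with MeOH/water from 9:1 to 7:3 v/v at 0.8 mL/min. Retention values were extrapolated to 100% aqueous to give log k'W.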

[5] = Inhibition of peroxynitrite-induced cell death in Sprague-Dawley rat primary mixed cortical cells at 10 uM after 24 hrs by trypan blue absorbance assay; type: functional; procedure, shortened: as §1
[6] = Inhibition of hydrogen peroxide-induced cell death in Sprague-Dawley rat primary mixed cortical cells at 10 uM after 24 hrs by trypan blue absorbance assay; type: functional; procedure, shortened: as §1
Rotifers [7] = assay: Protection against doxorubicin-induced toxicity in Rotifers assessed as viability at 10 uM after 24 hrs; type: functional, Rotifera; procedure, shortened: as §2
[8] = Antioxidant activity assessed as ABTS radical scavenging activity assessed as burstlike formation of intensely green colored ABTS radical measured for 30 mins; type: functional
Procedure, shortened: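 Fenton-initiated ABTS cation radical formation: water, ABTS (1 mM stock), FeSO4 (0.5 mM stock), test compound (1 mM stock in DMSO), reaction started with H2O2 (10 mM stock). Absorbance read at 420 nm every minute over 30 min. Controls got DMSO vehicle, 10% final. Scavenging is seen as suppression of time-dependent radical formation.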

[9] = Critical micellar concentration of the compound; type: physicochemical
Procedure, shortened: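 Nitrone solutions in ultrapure water were measured at 25 C by the Wilhelmy plate method with a tensiometer. The cmc was taken as the breakpoint of the plot of surface tension against log concentration.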

[10] = Solubility in water; type: physicochemical
Rattus norvegicus [11] = species: Rattus norvegicus; assay: Restoration of FCCP-induced decrease of mitochondrial membrane potential in Sprague-Dawley rat forebrain mitochondria at 0.8 uM treated 15 mins before FCCP challenge measured after 30 mins by rhodamine 123 fluorescence assay; type: functional
Procedure, shortened: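 Rat forebrain mitochondria respired on 6 mM glutamate/malate at 37.5 C with nitrone. FCCP (0.2 μM) was added at 15 min to partly collapse the potential, and rhodamine 123 fluorescence quenching was recorded directly at 30 min. Potential was calculated by the Scaduto and Grotyohann method. Mean ± SEM of at least four preparations.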

Rattus norvegicus [12] = species: Rattus norvegicus; assay: Inhibition of water soluble peroxide formation in Sprague-Dawley rat forebrain mitochondria at 0.8 uM after 30 mins by FOX assay; type: functional
Procedure, shortened: (§3)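 Rat forebrain mitochondria respired on 6 mM glutamate/malate with nitrone at 37.5 C for 30 min, then were put on ice and homogenized in H2SO4. The supernatant was mixed with FeSO4, xylenol orange and sorbitol at 0.07 M H2SO4, held 30 min at 25 C in the dark, and read at 570 nm. Mean ± SEM of at least four independent preparations.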

Rattus norvegicus [13] = species: Rattus norvegicus; assay: Induction of Electron transport protein complex 1 in Sprague-Dawley rat cortical mitochondria assessed as reduction of ferric cyanide at 10 uM after 30 mins in presence of dopamine
Procedure, shortened: (§4)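 Submitochondrial particles from rat cortical mitochondria were preincubated 30 min with nitrone (10 μM), dopamine, or both. Ferricyanide reduction was then followed from the 440 minus 490 nm difference in the presence of antimycin A and azide at 37.5 C, as a read-out of iron-sulfur cluster N2 activity. Activity is given as nmol/mg protein/min, mean ± SEM, N = 10.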

Rattus norvegicus [14] = species: Rattus norvegicus; assay: Induction of Electron transport protein complex 1 in Sprague-Dawley rat cortical mitochondria assessed as reduction of ferric cyanide at 10 uM after 30 mins; procedure, shortened: as §4
Rattus norvegicus [15] = species: Rattus norvegicus; assay: Inhibition of rotenone-induced electron leakage in Sprague-Dawley rat forebrain mitochondria assessed as NBT reduction at 0.8 uM after 30 mins; type: functional
Procedure, shortened: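 Forebrain mitochondria from 3-month-old rats, in Tris-KCl phosphate medium at pH 7.4, respired on 6 mM glutamate and 6 mM malate at 37.5 C with nitrone for 30 min. NBT reduction was run with 3 μM rotenone and 3 mM azide, and the formazan was then extracted and measured. Mean ± SEM of at least four independent preparations.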

Rattus norvegicus [16] = species: Rattus norvegicus; assay: Induction of Electron transport protein complex 1 in Sprague-Dawley rat cortical mitochondria assessed as reduction of ferric cyanide at 10 uM after 30 mins in presence of EPBNAH
Rotifers [17] = assay: Inhibition of water soluble peroxide formation in Rotifers cultures; type: functional, organism-based; settings: Rotifera; TDE = time-dependent effect
Rattus norvegicus [18] = species: Rattus norvegicus; assay: Inhibition of water soluble peroxide formation in Sprague-Dawley rat forebrain mitochondria at 0.4 uM after 30 mins by FOX assay; type: functional; procedure, shortened: as §3

With `CC(C)(CNC(=O)[C@H](O)[C@H](O)[C@H](O[C@@H]1O[C@H](CO)[C@H](O)[C@H](O)[C@H]1O)[C@@H](O)CO)/[N+]([O-])=C/c1ccc(CNC(=O)CCC(F)(F)C(F)(F)C(F)(F)C(F)(F)C(F)(F)C(F)(F)F)cc1` the inhibition at 10 µM [1] was 32.8%, the Activity (Rotifers [2]) was 30.1% and the Activity [3] was 42.6 nmol. It also gave a logKw [4] of 4.71, an inhibition at 10 µM [5] of 30.3% and an inhibition at 10 µM [6] of 42.6%. The Activity (Rotifers [7]) was 46.7%, the Activity [8] was 90.7 nmol and the CMC [9] was 0.18 mM. For the same compound, the solubility [10] was 270 mg/mL (≈ 289 mM).
In the case of `CCCCCCCC(=O)NCc1ccc(/C=[N+](\[O-])C(C)(C)CNC(=O)[C@H](O)[C@H](O)[C@H](O[C@@H]2O[C@H](CO)[C@H](O)[C@H](O)[C@H]2O)[C@@H](O)CO)cc1`, the inhibition at 10 µM [1] is reported as 93%, the Activity (Rattus norvegicus [11]) is reported as “Active” and the inhibition (Rattus norvegicus [12]) is reported as 80%. The Activity (Rotifers [2]) was 87.6%, the Activity [3] was 49.1 nmol and the logKw [4] was 2.86. It also gave an inhibition at 10 µM [5] of 90.1%, an inhibition at 10 µM [6] of 93% and an Activity (Rattus norvegicus [13]) of 110 nmol/mg/min. For the same compound, the Activity (Rattus norvegicus [14]) was 124 nmol/mg/min, the Activity (Rotifers [7]) was 96.5% and the inhibition (Rattus norvegicus [15]) was “Active”. For the same compound, the Activity [8] was 96.8 nmol, the Activity (Rattus norvegicus [16]) was 31 nmol/mg/min and the inhibition (Rotifers [17]) was “tde”. The solubility [10] was 530 mg/mL (≈ 771 mM).
In the case of `CC(C)(CNC(=O)CCC(F)(F)C(F)(F)C(F)(F)C(F)(F)C(F)(F)C(F)(F)F)/[N+]([O-])=C/c1ccc(CNC(=O)[C@H](O)[C@H](O)[C@H](O[C@@H]2O[C@H](CO)[C@H](O)[C@H](O)[C@H]2O)[C@@H](O)CO)cc1`, the inhibition at 10 µM [1] is reported as 34.9%, the Activity (Rotifers [2]) is reported as 40.6% and the inhibition at 10 µM [5] is reported as 40.1%. The inhibition at 10 µM [6] was 63.4%, the Activity (Rotifers [7]) was 30.6% and the CMC [9] was 0.213 mM.
Compound `CCCCCCCC(=O)NCC(C)(C)/[N+]([O-])=C/c1ccc(CNC(=O)[C@H](O)[C@H](O)[C@H](O[C@@H]2O[C@H](CO)[C@H](O)[C@H](O)[C@H]2O)[C@@H](O)CO)cc1` has an inhibition at 10 µM [1] of 82%, an inhibition (Rattus norvegicus [12]) of 20% and an Activity (Rotifers [2]) of 83%. It also gave an inhibition at 10 µM [5] of 61%, an inhibition at 10 µM [6] of 81% and an inhibition (Rattus norvegicus [18]) of 10%. The Activity (Rattus norvegicus [13]) was 79 nmol/mg/min, the Activity (Rattus norvegicus [14]) was 116 nmol/mg/min and the Activity (Rotifers [7]) was 85.8%. For the same compound, the inhibition (Rattus norvegicus [15]) was “Active”, the Activity (Rattus norvegicus [16]) was 19 nmol/mg/min and the inhibition (Rotifers [17]) was “tde”. The solubility [10] was 515 mg/mL (≈ 749 mM).
With `CC(C)(C)/[N+]([O-])=C/c1ccccc1` the inhibition at 10 µM [1] was 24.2%, the Activity (Rotifers [2]) was 25.6% and the logKw [4] was 1.62. It also gave an inhibition at 10 µM [5] of 20.6%, an inhibition at 10 µM [6] of 25% and an Activity (Rattus norvegicus [13]) of 60 nmol/mg/min. The Activity (Rattus norvegicus [14]) was 107 nmol/mg/min, the Activity (Rotifers [7]) was 18.7% and the Activity (Rattus norvegicus [16]) was 13 nmol/mg/min.
